ChEMBL document CHEMBL3822431, “Hydroxychalcone inhibitors of Streptococcus mutans glucosyl transferases and biofilms as potential anticaries agents” (Bioorg Med Chem Lett, 2016)
Calls of active or inactive are those of the source. The rule behind the calls is not given here.

Tests used:
[1] = target: T1, Glucosyltransferase-I (Streptococcus mutans serotype c (strain ATCC 700610 / UA159)) (UniProt P08987); test: Inhibition of Wild-type Streptococcus mutans UA159 glucosyltransferase B by zymography
T1 sequence (whole entry): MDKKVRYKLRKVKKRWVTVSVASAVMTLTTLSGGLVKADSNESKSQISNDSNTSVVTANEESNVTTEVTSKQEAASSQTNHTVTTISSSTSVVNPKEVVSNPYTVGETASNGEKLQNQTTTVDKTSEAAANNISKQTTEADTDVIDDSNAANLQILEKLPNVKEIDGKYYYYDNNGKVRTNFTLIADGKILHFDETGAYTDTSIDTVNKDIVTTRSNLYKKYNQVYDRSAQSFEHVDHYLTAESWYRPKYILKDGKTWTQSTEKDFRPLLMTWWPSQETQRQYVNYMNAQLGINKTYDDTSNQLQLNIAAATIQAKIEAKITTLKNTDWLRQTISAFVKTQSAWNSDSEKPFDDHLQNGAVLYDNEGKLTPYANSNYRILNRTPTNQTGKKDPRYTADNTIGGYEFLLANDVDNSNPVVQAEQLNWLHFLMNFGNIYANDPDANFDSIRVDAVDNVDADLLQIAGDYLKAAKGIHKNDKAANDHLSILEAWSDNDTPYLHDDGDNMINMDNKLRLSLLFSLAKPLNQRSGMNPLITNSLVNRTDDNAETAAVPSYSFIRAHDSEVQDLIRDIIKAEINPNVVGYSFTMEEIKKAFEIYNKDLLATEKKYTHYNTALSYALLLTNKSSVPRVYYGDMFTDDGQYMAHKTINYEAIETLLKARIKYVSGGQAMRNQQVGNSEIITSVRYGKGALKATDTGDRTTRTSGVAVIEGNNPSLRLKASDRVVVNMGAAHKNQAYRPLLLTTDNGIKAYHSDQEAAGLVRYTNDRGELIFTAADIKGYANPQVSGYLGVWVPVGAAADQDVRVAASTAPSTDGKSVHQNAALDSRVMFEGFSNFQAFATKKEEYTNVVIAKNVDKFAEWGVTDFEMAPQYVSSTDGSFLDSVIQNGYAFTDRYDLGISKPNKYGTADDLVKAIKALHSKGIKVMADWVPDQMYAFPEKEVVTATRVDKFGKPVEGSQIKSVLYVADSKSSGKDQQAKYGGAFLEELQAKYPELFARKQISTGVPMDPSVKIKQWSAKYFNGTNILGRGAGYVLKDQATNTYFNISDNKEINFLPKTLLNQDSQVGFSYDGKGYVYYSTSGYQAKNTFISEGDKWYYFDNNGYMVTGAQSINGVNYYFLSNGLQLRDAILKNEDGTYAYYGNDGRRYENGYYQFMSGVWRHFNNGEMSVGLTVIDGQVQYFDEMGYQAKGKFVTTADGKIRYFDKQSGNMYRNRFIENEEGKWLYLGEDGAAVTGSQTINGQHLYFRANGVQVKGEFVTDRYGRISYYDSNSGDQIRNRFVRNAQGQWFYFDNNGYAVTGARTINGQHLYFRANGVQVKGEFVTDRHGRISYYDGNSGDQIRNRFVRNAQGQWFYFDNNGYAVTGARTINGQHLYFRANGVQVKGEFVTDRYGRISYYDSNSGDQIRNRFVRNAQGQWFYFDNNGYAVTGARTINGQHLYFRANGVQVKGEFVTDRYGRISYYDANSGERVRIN
Procedure, shortened: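 S. mutans UA159 wild type co-incubated with compound at different concentrations; Gtfs concentrated from supernatants, separated by SDS-PAGE and assayed by zymography, glucan band intensity reflecting enzyme activity.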

[2] = target: T1, Glucosyltransferase-I (Streptococcus mutans serotype c (strain ATCC 700610 / UA159)); test: Inhibition of Wild-type Streptococcus mutans UA159 glucosyltransferase B at 50 uM by zymography
Procedure, shortened: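 Compound (50 µM) added to overnight S. mutans UA159 wild-type cultures; Gtfs concentrated from supernatants, run on duplicate SDS-PAGE; second gel used for zymogram, glucan band intensity taken as Gtf activity.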

Streptococcus mutans [3] = test: Inhibition of Gfp tagged Streptococcus mutans UA159 colony formation in guts of sucrose-dependent Drosophila colonization model at 50 uM measured 7 days post infection by fluorescent microscopy; assay type: functional, organism-based
Procedure, shortened: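 Drosophila fed Gfp-tagged S. mutans with compound at 50 µM; DMSO as negative control, ΔgtfB mutant as biofilm-defective comparator; gut fluorescence examined by fluorescent microscopy 7 days after infection.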

Streptococcus mutans [4] = test: Growth inhibition of Streptococcus mutans UA159 after 16 hrs; assay type: organism-based; conditions: Streptococcus mutans, UA159, 16 h; read-out: IC50
Procedure, shortened: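 S. mutans UA159 co-incubated with compound at various concentrations; growth measured at OD470.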

Row | Compound | inhibition [1] | inhibition [2] | inhibition (Streptococcus mutans [3]) | IC50 (Streptococcus mutans [4]) [mM]
1 | O=C(/C=C\c1ccc(O)cc1O)c1cccc(O)c1 | Dose-dependent effect | Active | Active | 
2 | O=C(/C=C/c1ccc(O)cc1O)c1ccc(O)cc1 |  | Active |  | 1.06
3 | O=C(/C=C\c1ccc(O)cc1O)c1ccc(O)cc1 |  | Active |  | 
4 | O=C(/C=C/c1ccc(O)cc1O)c1cccc(O)c1 (stereo in doubt; 9a) |  | Active | Active | 
5 | O=C(/C=C/c1cc(O)c(O)cc1O)c1ccccc1O (stereo in doubt; 18c) |  | Active |  | 
